Bioassay records (PubChem)
T cruzi repl: blocks replication of Trypanosoma cruzi | T. cruzi beta-gal in NIH3T3, luminescence, 90 h | hit rate 1.4% among 300,000 | AID 1885 | inhibition, % (test concentration not listed);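 active = mean inhibition across valid replicates above about 55%, limit read from the data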;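 also: signal also drops with host cell toxicity which is not excluded here; 0% = plate median of DMSO wells and 100% = zero luminescence signal; higher percent means less beta-gal luminescence so fewer parasites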
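System: Mouse NIH/3T3 fibroblasts infected with β-gal-expressing T. cruzi Tulahuen C4 | Quantity: NIH/3T3 cells, 5,000 per well | Reagent: 5000 reporter trypomastigotes per well | Dosing: Compound pinned at 50 nL/well, DMSO | Schedule: 3 h host attachment, then at least 90 h co-culture | Detection: GalScreen luminescence, 60 min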
Beta apoptosis: beta cell apoptosis inhibition; INS-1E cytokine-induced death, ATP luminescence, 48 h; percent of positive-control rescue, neutral wells zero; protection from apoptosis, % (concentration not given with the values); hit rate 0.8% among 300,000;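 active = Every replicate reaches about 75%, or at least half do and their mean reaches it too, limit read from the data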;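 also: 0% = cytokine-treated negative control wells and 100% = positive control rescue; higher means more ATP so stronger rescue from cytokine killing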
SKKanGAS inh: inhibitors of SKKanGAS S. pyogenes growth in kanamycin (SK-promoter or general growth effect); hit rate 1.3% among 300,000; inhibition, % at 7.5 µM; BacTiter-Glo, 6 h; AID 1662;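 active = mean replicate score, as percent of positive control median, at least 50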;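 also: strain carries kanamycin resistance gene driven by streptokinase promoter and grows in 40 µg/ml kanamycin; loss of luminescence reflects streptokinase promoter inhibition or plain growth inhibition; 0% = median of DMSO wells and 100% = positive control at its reference dose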
Calb FLC: affects C. albicans growth with fluconazole; C. albicans CaCi-2 + fluconazole, Alamar Blue growth, 48 h; growth inhibition, % (no concentration beside the values); hit rate 0.57% among 300,000;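 active = growth inhibition above about 58% in most replicates, limit read from the data, passing the limit was not always enough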;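 also: all wells also contain fluconazole at 8 µg/ml as a sub-toxic cotreatment; 0% = median of DMSO wells and 100% = median of geldanamycin control wells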
Mdm2 MdmX PPI: inhibitors of human Mdm2/MdmX interaction. SaOS-2 split-luciferase Mdm2/MdmX complementation, luminescence. O15151+Q00987. AID 485346. inhibition, % at 8 µM. hit rate 3% among 330,000;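 active = inhibition of at least 50% at 8 µM in the primary screen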
CSC inhib: blocks cancer stem cells | cancer stem cell-like cells viability, luminescence | inhibition, % at 7.5 µM | hit rate 1.1% among 300,000; in the data active = inhibition above about 75%; tested in HMLE shEcad cells
Mdm2 MdmX conf: human Mdm2/MdmX binding inhibition, confirmed. shares compounds with Mdm2 MdmX PPI. luminescent assay. inhibition, % at 8 µM. hit rate 55% among 10,000. AID 489028; in the data active = inhibition above about 40%
Full FLuc ctr: inhibits full-length luciferase, flagging false Mdm2/MdmX hits; hit rate 77% among 6,200; SaOS-2 full-length luciferase counterscreen, luminescence; AID 504607; shares compounds with Mdm2 MdmX PPI; inhibition, % at 8 µM;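 active = mean inhibition at 8 µM reaching about 37%, which flags the compound as non-specific, limit read from the data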;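 also: p53-null SaOS-2 cells with luciferase driven by a doxycycline-inducible promoter; compound on cells about two nights before reading with doxycycline added after day one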
Active calls of the source: *; . = no result shown. Most compounds without a hit are left out; they make up all but 5.7% or so of the library.

SMILES | T cruzi repl | Beta apoptosis | SKKanGAS inh | Calb FLC | Mdm2 MdmX PPI | CSC inhib | Mdm2 MdmX conf | Full FLuc ctr
Cc1c(Cl)cccc1NC(=O)CCC(=O)N/N=C/c1ccc[nH]1 | -2 | -4 | -9 | 7 | 55* | 38 | 41* | 42*
CCOc1cc2nc(-c3ccc(OC)c(OC)c3)nc(N3CCOCC3)c2cc1OC | 35 | 5 | 11 | 2 | 53* | 13 | 45* | 83*
O=C(Nc1ccc(F)c(Cl)c1)C1CCCC1 | 1 | -13 | -4 | -7 | 2 | -7 | . | .
CSc1cccc(CN2CCC(CCC(=O)NC3CC3)CC2)c1 | 15 | -3 | 4 | -6 | -30 | 20 | . | .
CCn1cc(C(=O)NCCc2ccccc2)c(=O)c2cc(F)c(N3CCN(C)CC3)cc21 | -3 | 4 | 5 | 4 | 32 | 20 | . | .
OCC1(Cc2cccc(Cl)c2)CCCN(Cc2ccc(F)c(F)c2)C1 (stereo not drawn) | 23 | -9 | 29 | 11 | -8 | 47 | . | .
O=[N+]([O-])c1ccc(NC(=S)NCCc2ccc(Cl)cc2)cc1 | 53 | 87* | 98* | -22 | 93* | 196* | 81* | 46*
c1ccc(C2(CN3CCNC[C@H]3Cc3cccc4ccccc34)CC2)cc1 | 15 | -3 | 9 | 11 | 53* | 15 | 38 | 91*
CCc1nc(N2CCN(C(=O)c3ccccc3)CC2)c2c3c(sc2n1)CCCC3 | 33 | . | 16 | 4 | 22 | . | . | .
CCOc1cc(-c2c(C#N)c(N)nc3c2CCCC3C)ccc1O (stereo not drawn) | 15 | 9 | 0 | 38 | 46 | 17 | . | .
COc1ccc(NC(=O)Nc2c(O)ccc3ccccc23)cc1 | -5 | -2 | 7 | 0 | 30 | 17 | . | .
O=C(Nc1ccccc1N1CCCCC1)c1ccc(-c2cc(Cl)ccc2Cl)o1 | 12 | 3 | -7 | 2 | 50* | 12 | -14 | .
O=C(Cn1c(=O)oc2ccc(Cl)cc21)Nc1ccon1 | 2 | -4 | -3 | -1 | 9 | -23 | . | .
CCCCc1ccc(NC(=O)C(=O)NCCN2CCN(Cc3ccc([N+](=O)[O-])cc3)CC2)cc1 | 6 | 52 | 12 | -7 | 67* | -10 | 36 | .
CC(C)(C)N1C(=O)[C@H]2[C@@H](c3ccc(Br)cc3)N3C(=O)N(c4ccc(Br)cc4)C(=O)[C@@]3(Cc3ccccc3)[C@H]2C1=O | 36 | 13 | 2 | -5 | 83* | 14 | 89* | 36
Cn1cc(/C=C2/SC(=O)N(CC(=O)Nc3ccc4c(c3)OCO4)C2=O)c2ccccc21 | 8 | 21 | 0 | -10 | 64* | 20 | 21 | .
Cc1ccc(NC(=S)N=Nc2c(O)[nH]c3ccccc23)cc1 | 68* | . | 73* | 14 | 65* | 53 | 52* | 67*
COc1cc(/C=C/c2ccc3cccc(O)c3n2)cc(OC)c1OC | 45 | 33 | 96* | -1 | 84* | 44 | 76* | 27
Nc1ccc(C#Cc2ccc3c(=O)c4ccccc4oc3c2)cc1 | -16 | -6 | 13 | -6 | -19 | 52 | . | .
COc1ccc2c(c1)N(C)/C(=C/c1cccc[n+]1C)S2 | 56* | 105* | 25 | -7 | 72* | 37 | 35 | 64*
Oc1c(CN2CCCCC2)cc(Br)c2cccnc12 | 56* | 96* | 58* | -28 | 77* | 33 | 75* | 36*
Cc1cccc(COCC(Cc2ccccc2)N2CCN(C(=O)c3ccc(C(F)(F)F)cc3)CCC2=O)c1 (stereo not drawn) | 35 | -2 | 35 | -12 | 57* | 33 | 9 | .
COc1cc(-c2cc(-c3ccc(O)cc3)nc(N)c2C#N)ccc1O | 8 | -19 | 20 | 9 | 81* | -11 | 54* | 92*
COc1ccc(-n2ncc(Cl)c(Cl)c2=O)cc1 | 57* | . | -4 | 45 | 100* | . | 99* | 52*
COc1ccc(C2=Nn3c(nnc3-c3ccccc3Cl)SC2)cc1OCC1CC1 | . | 17 | . | . | 73* | . | 57* | 45*
O=C1CCCN1C(=O)CSc1nnnn1-c1ccccc1 | . | -1 | . | . | 17 | . | . | .
